From ChEMBL document CHEMBL2331506, “Design, synthesis, antiviral and cytostatic evaluation of novel isoxazolidine nucleotide analogues with a carbamoyl linker” (Bioorg Med Chem, 2013)
The source made the active and inactive calls. How the calls were made is not given here.

Tests used:
[1] = test system: Human immunodeficiency virus 1; assay: Antiviral activity against Human immunodeficiency virus 1 3B infected in human CEM cells assessed as reduction of virus-induced giant cell formation at 250 uM after 4 to 5 days; type: functional, organism-based; conditions: CCRF-CEM
How it was run: (§1)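 CEM cells at 3 × 10^5 cells/mL were infected with HIV at 100 CCID50 per mL in the presence of compound dilutions. They were held 4–5 days at 37 °C in humidified CO2. Syncytium (giant cell) formation was scored microscopically, and EC50 was taken as the concentration inhibiting giant cell formation by 50%.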

MDCK = assay: Cytotoxicity against dog MDCK cells assessed as alteration of cell morphology up to 100 uM by microscopic analysis; type: cell-based, Canis lupus familiaris
How it was run: (§2)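 Uninfected host-cell cultures were exposed to compound and examined by microscopy. Cytotoxicity was expressed as the minimum cytotoxic concentration (MCC) causing a microscopically detectable alteration of normal cell morphology.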

Felid alphaherpesvirus 1 = assay: Antiviral activity against Feline herpes virus infected in cat CRFK cells assessed as reduction of virus-induced cytopathogenicity at 250 uM; type: functional, organism-based
Influenza A virus [2] = assay: Antiviral activity against Influenza A virus H1N1 infected in dog MDCK cells assessed as reduction of virus-induced cytopathogenicity at 250 uM; type: functional, organism-based
How it was run: (§3)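 Confluent cell monolayers were infected with 100 CCID50 of virus while exposed to varying compound concentrations. Cytopathicity was scored once it was complete in untreated infected controls. EC50 was taken as the concentration that reduced virus-induced cytopathogenicity by 50%.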

Influenza A virus [3] = assay: Antiviral activity against Influenza A virus H3N2 infected in dog MDCK cells assessed as reduction of virus-induced cytopathogenicity at 250 uM; type: functional, organism-based; how it was run: as §3
Vero = assay: Cytotoxicity against african green monkey Vero cells assessed as alteration of cell morphology up to 100 uM by microscopic analysis; type: cell-based; conditions: chlorocebus sabaeus; how it was run: as §2
Punta Toro virus = assay: Antiviral activity against Punta Toro virus infected in african green monkey Vero cells assessed as reduction of virus-induced cytopathogenicity at 250 uM; type: functional, organism-based
How it was run: (§4)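 Confluent monolayers (HEL fibroblasts, Vero, or HeLa cells as listed) were infected with 100 CCID50 of virus in the presence of varying compound concentrations. Virus-induced cytopathicity or plaque formation was scored once cytopathicity was complete in untreated infected controls. EC50 was taken as the concentration reducing cytopathogenicity or plaque formation by 50%.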

Human respirovirus 3 = assay: Antiviral activity against Parainfluenza virus 3 infected in african green monkey Vero cells assessed as reduction of virus-induced cytopathogenicity at 250 uM; type: functional, organism-based; how it was run: as §4
Influenza B virus = assay: Antiviral activity against Influenza B virus infected in dog MDCK cells assessed as reduction of virus-induced cytopathogenicity at 250 uM; type: functional, organism-based; how it was run: as §3
HEL = assay: Cytotoxicity against human HEL cells assessed as alteration of cell morphology up to 100 uM by microscopic analysis; type: cell-based; how it was run: as §2
[4] = test system: Respiratory syncytial virus; assay: Antiviral activity against Respiratory syncytial virus long infected in human HeLa cells assessed as reduction of virus-induced cytopathogenicity at 250 uM; type: functional, organism-based; how it was run: as §4
HeLa = assay: Cytotoxicity against human HeLa cells assessed as alteration of cell morphology up to 100 uM by microscopic analysis; type: cell-based; how it was run: as §2
[5] = test system: Mammalian orthoreovirus 1; assay: Antiviral activity against Reovirus 1 infected in african green monkey Vero cells assessed as reduction of virus-induced cytopathogenicity at 250 uM; type: functional, organism-based; how it was run: as §4
[6] = Cytotoxicity against cat CRFK cells assessed as alteration of cell morphology up to 100 uM by microscopic analysis; type: cell-based, Felis catus; how it was run: as §2
Coxsackievirus B4 = assay: Antiviral activity against Coxsackievirus B4 infected in african green monkey Vero cells assessed as reduction of virus-induced cytopathogenicity at 250 uM; type: functional, organism-based; how it was run: as §4
[7] = test system: Human immunodeficiency virus 2; assay: Antiviral activity against Human immunodeficiency virus 2 ROD infected in human CEM cells assessed as reduction of virus-induced giant cell formation at 250 uM after 4 to 5 days; type: functional, organism-based; conditions: CCRF-CEM; how it was run: as §1
Human alphaherpesvirus 1 [8] = assay: Antiviral activity against Herpes simplex virus 1 KOS infected in human HEL cells assessed as reduction of virus-induced cytopathogenicity at 250 uM; type: functional, organism-based; how it was run: as §4
[9] = test system: Vesicular stomatitis virus; assay: Antiviral activity against Vesicular stomatitis virus infected in human HEL cells assessed as reduction of virus-induced cytopathogenicity at 250 uM; type: functional, organism-based; how it was run: as §3
[10] = test system: Vesicular stomatitis virus; assay: Antiviral activity against Vesicular stomatitis virus infected in human HeLa cells assessed as reduction of virus-induced cytopathogenicity at 250 uM; type: functional, organism-based; how it was run: as §3
Feline coronavirus = assay: Antiviral activity against Feline coronavirus infected in cat CRFK cells assessed as reduction of virus-induced cytopathogenicity at 250 uM; type: functional, organism-based
Human alphaherpesvirus 1 [11] = assay: Antiviral activity against thymidine kinase-deficient, ACV-resistant Herpes simplex virus 1 KOS infected in human HEL cells assessed as reduction of virus-induced cytopathogenicity at 250 uM; type: functional, organism-based; how it was run: as §3
Sindbis virus = assay: Antiviral activity against Sindbis virus infected in african green monkey Vero cells assessed as reduction of virus-induced cytopathogenicity at 250 uM; type: functional, organism-based; how it was run: as §4
Human alphaherpesvirus 2 = assay: Antiviral activity against Herpes simplex virus 2 G infected in human HEL cells assessed as reduction of virus-induced cytopathogenicity at 250 uM; type: functional, organism-based; conditions: strain G; how it was run: as §4

SMILES	inhibition [1]	Activity (MDCK)	inhibition (Felid alphaherpesvirus 1)	inhibition (Influenza A virus [2])	inhibition (Influenza A virus [3])	Activity (Vero)	inhibition (Punta Toro virus)	inhibition (Human respirovirus 3)	inhibition (Influenza B virus)	Activity (HEL)	inhibition [4]	Activity (HeLa)	inhibition [5]	Activity [6]	inhibition (Coxsackievirus B4)	inhibition [7]	inhibition (Human alphaherpesvirus 1 [8])	inhibition [9]	inhibition [10]	inhibition (Feline coronavirus)	also measured
CCOP(=O)(OCC)[C@@H]1C[C@H](C(=O)Nc2cccc(Cl)c2)ON1C (mixture of isomers)	inactive	Non-toxic	inactive	inactive	inactive	Non-toxic	inactive	inactive	inactive	Non-toxic	inactive	Non-toxic	inactive	Non-toxic	inactive	inactive	inactive	inactive	inactive	inactive	inhibition (Human alphaherpesvirus 1 [11]): inactive; inhibition (Sindbis virus): inactive; inhibition (Human alphaherpesvirus 2): inactive
CCOP(=O)(OCC)[C@@H]1C[C@H](C(=O)Nc2ccc(Br)cc2)ON1C (mixture of isomers)	inactive	Non-toxic	inactive	inactive	inactive	Non-toxic	inactive	inactive	inactive	Non-toxic	inactive	Non-toxic	inactive	Non-toxic	inactive	inactive	inactive	inactive	inactive	inactive	inhibition (Human alphaherpesvirus 1 [11]): inactive; inhibition (Sindbis virus): inactive; inhibition (Human alphaherpesvirus 2): inactive
CCOP(=O)(OCC)[C@H]1C[C@H](C(=O)Nc2cccc(Cl)c2)ON1C (mixture of isomers)	inactive	Non-toxic	inactive	inactive	inactive	Non-toxic	inactive	inactive	inactive	Non-toxic	inactive	Non-toxic	inactive	Non-toxic	inactive	inactive	inactive	inactive	inactive	inactive	inhibition (Human alphaherpesvirus 1 [11]): inactive; inhibition (Sindbis virus): inactive; inhibition (Human alphaherpesvirus 2): inactive
CCOP(=O)(OCC)[C@H]1C[C@H](C(=O)Nc2cccc([N+](=O)[O-])c2)ON1C (mixture of isomers)	inactive	Non-toxic	inactive	inactive	inactive	Non-toxic	inactive	inactive	inactive	Non-toxic	inactive	Non-toxic	inactive	Non-toxic	inactive	inactive	inactive	inactive	inactive	inactive	inhibition (Human alphaherpesvirus 1 [11]): inactive; inhibition (Sindbis virus): inactive; inhibition (Human alphaherpesvirus 2): inactive
CCOP(=O)(OCC)[C@@H]1C[C@H](C(=O)Nc2cccc([N+](=O)[O-])c2)ON1C (mixture of isomers)	inactive	Non-toxic	inactive	inactive	inactive	Non-toxic	inactive	inactive	inactive	Non-toxic	inactive	Non-toxic	inactive	Non-toxic	inactive	inactive	inactive	inactive	inactive	inactive	inhibition (Human alphaherpesvirus 1 [11]): inactive; inhibition (Sindbis virus): inactive; inhibition (Human alphaherpesvirus 2): inactive
CCOP(=O)(OCC)[C@H]1C[C@H](C(=O)Nc2ccc([N+](=O)[O-])cc2)ON1C (mixture of isomers)	inactive	Non-toxic	inactive	inactive	inactive	Non-toxic	inactive	inactive	inactive	Non-toxic	inactive	Non-toxic	inactive	Non-toxic	inactive	inactive	inactive	inactive	inactive	inactive	inhibition (Human alphaherpesvirus 1 [11]): inactive; inhibition (Sindbis virus): inactive; inhibition (Human alphaherpesvirus 2): inactive
CCOP(=O)(OCC)[C@@H]1C[C@H](C(=O)Nc2ccc(C#N)cc2)ON1C (mixture of isomers)	inactive	Non-toxic	inactive	inactive	inactive	Non-toxic	inactive	inactive	inactive	Non-toxic	inactive	Non-toxic	inactive	Non-toxic	inactive	inactive	inactive	inactive	inactive	inactive	inhibition (Human alphaherpesvirus 1 [11]): inactive; inhibition (Sindbis virus): inactive; inhibition (Human alphaherpesvirus 2): inactive
CCOP(=O)(OCC)[C@H]1C[C@H](C(=O)Nc2ccccc2C(C)=O)ON1C (mixture of isomers)	inactive	Non-toxic	inactive	inactive	inactive	Non-toxic	inactive	inactive	inactive	Non-toxic	inactive	Non-toxic	inactive	Non-toxic	inactive	inactive	inactive	inactive	inactive	inactive	inhibition (Human alphaherpesvirus 1 [11]): inactive; inhibition (Sindbis virus): inactive; inhibition (Human alphaherpesvirus 2): inactive
